# Results from different studies.
# Protocols differ between the studies behind these lines.
# MPO: Myeloperoxidase (MPO, Homo sapiens, UniProt P05164)
# SLC6A2: Sodium-dependent noradrenaline transporter (SLC6A2, Homo sapiens, UniProt P23975)
# CASK: Peripheral plasma membrane protein CASK (CASK, Homo sapiens, UniProt O14936)
Compound,target,assay,test system,conditions,measurement,value
CC(=O)N[C@H](CCCNC(=N)N)C(=O)N[C@H]1CSSC[C@@H](C(N)=O)NC(=O)[C@H](Cc2c[nH]c3ccccc23)NC(=O)[C@H](CCCNC(=N)N)NC(=O)[C@@H](Cc2ccccc2)NC(=O)[C@H](Cc2c[nH]cn2)NC(=O)[C@H](CCC(=O)O)NC1=O,"Melanocortin receptor 4 (MC4R, Homo sapiens, UniProt P32245)","cAMP, agonist",CHO-K1,,Emax,100%
Cc1cc(O)c(-c2ccc([C@@H](C)CN(C)C)cc2)c2c1[nH]c(=O)c1sccc12,"STE20/SPS1-related proline-alanine-rich protein kinase (STK39, Homo sapiens, UniProt Q9UEW8)","enzyme activity, inhibitor",,0.1 µM,inhibition,13.6%
NC/C(=C\F)COc1cccc(Cn2c(=S)[nH]c(=O)c3[nH]cnc32)c1,MPO,"enzyme activity, inhibitor, fluorescence",,1.4 nM,inhibition,17.2%
CCOC(=O)[C@@]12C[C@@H]1[C@@H](n1cnc3c(NCCCCc4ccccc4)nc(C#Cc4ccc(Cl)s4)nc31)[C@H](O)[C@@H]2O,SLC6A2,"ligand displacement, radioligand",,10 µM,inhibition,3%
COc1ccc(Cl)cc1-c1cc(=O)[nH]c(=S)n1CC(N)=O,MPO,"enzyme activity, inhibitor, fluorescence",,0.5556 µM,inhibition,87.6%
CCCCC(=O)Nc1ccc(-c2ccc3ncn(CCC)c(=O)c3c2)cn1,CASK,"binding, competition with immobilised ligand",,0.5 µM,remaining binding,100%
CC(C)[C@@H](CN1CCc2ccccc2C1)NC(=O)c1ccc(F)cc1,"Kappa-type opioid receptor (Oprk1, Mus musculus, UniProt P33534)","ligand displacement, radioligand",,10 µM,inhibition,75.7%
CCOC(=O)[C@@]12C[C@@H]1[C@@H](n1cnc3c(NCc4cccc(Cl)c4)nc(C#Cc4ccc(Cl)s4)nc31)[C@H](O)[C@@H]2O,SLC6A2,"ligand displacement, radioligand",,10 µM,inhibition,78%
C1=C/COCc2cc(ccc2OCCN2CCCC2)Nc2nccc(n2)-c2cccc(c2)COC/1,CASK,binding,,0.1 µM,remaining binding,81%
CNC(=O)[C@@]12C[C@@H]1[C@@H](n1cnc3c(Nc4ccccc4)nc(C#Cc4ccc(Cl)s4)nc31)[C@H](O)[C@@H]2O,SLC6A2,"ligand displacement, radioligand",,10 µM,inhibition,77%
CC(C)OCCn1c(=S)[nH]c(=O)c2[nH]ccc21,MPO,"enzyme activity, inhibitor",,0.3125 µM,remaining activity,67.4%
O[C@@H]1[C@H](O)[C@@H]2C[C@@H]2[C@H]1n1cnc2c(NCCC3CC3)ncnc21,SLC6A2,"transporter uptake, inhibitor, radiometric",HEK293,10 µM,inhibition,0%
COc1ccc2oc(-c3ccc4nc(N)oc4c3)c/c(=N\c3ccccc3NC(=O)CCN)c2c1,"Fibroblast growth factor receptor 1 (FGFR1, Homo sapiens, UniProt P11362)",binding,,1 µM,remaining binding,94%
